The values that follow come from ChEMBL document CHEMBL1122273, “5-sulfamoylorthanilic acids, a sulfonamide series with salidiuretic activity” (J Med Chem, 1983).

The species named for test [1] is Rattus norvegicus. Nature of the test: Saluretic activity in the rat measured as concentration of K+ in urine. In kind it is functional. The essentials:
(§1)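 Rats deprived of food 24 h, water ad libitum, dosed 50 mg/kg by stomach tube as suspension in 2% starch, no extra water load. Groups of three in diuresis funnels; urine over first 5 h collected. Na⁺ and K⁺ by flame photometry, Cl⁻ argentometrically; expressed as mequiv/kg.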

Test [2] concerns Canis familiaris. Kind of test: Saluretic activity in the dog measured as concentration of K+ in urinary excretion (2 animals/dose) at (dose 1.56 mg/Kg, po). In kind it is functional, Canis lupus familiaris, Urine. In outline: (§2)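 Male beagles trained to rest on a table and to accept stomach tube and catheter. Food withdrawn 24 h before, tap water ad libitum. Bladder emptied by catheter, then 20 mL/kg tap water by stomach tube. Catheterized hourly up to 8 h with 4 mL/kg water orally each time; first 2 h urine served as control. Oral dosing after second catheterization. Pooled 1–6 h urine; Na⁺/K⁺ by flame photometry, Cl⁻ argentometrically.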

The nature of test [3]: It is the ratio, measured as saluretic activity in the dog as concentration of Cl- in urinary excretion (dose mg/Kg, po) to that of (Na+)+(K+). The format is functional, Urine. The essentials:
(§3)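 Trained male beagles, fasted 24 h with tap water ad libitum. Bladder emptied by catheter, then 20 mL/kg tap water by stomach tube, with 4 mL/kg water at each hourly catheterization up to 8 h. The first 2 h of urine served as control. Oral dosing came after the second catheterization, and 1–6 h urine was pooled. Na⁺ and K⁺ were measured by flame photometry, Cl⁻ argentometrically, in mequiv/kg.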

The species named for test [4] is Rattus norvegicus. Nature of the test: Diuretic activity in the rats, determined by a modified Lipschitz test. The format is functional, Urine. In outline: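 Modified Lipschitz test: rats deprived of water 24 h, grouped in threes of similar weight in diuresis funnels. Oral dose of 50 mg/kg, suspended in 2% starch solution, by stomach tube.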
The species named for test [5] is Rattus norvegicus. Kind of test: Saluretic activity in the rat measured as concentration of Na+ in urine. In kind it is functional. In outline:
as §1

Test [6] is filed under the species Rattus norvegicus. Nature of the test: Saluretic activity in the rat measured as concentration of chloride in urine. In kind it is functional. The essentials:
as §1

Test [7] concerns Canis familiaris. Nature of the test: Diuretic activity in the dog (2 animals/dose) at (dose 1.56 mg/Kg), when administered perorally. In kind it is functional, Canis lupus familiaris, Urine. The essentials: as §3
In test [8] the test system is Canis familiaris. Nature of the test: Saluretic activity in the dog measured as concentration of Na+ in urinary excretion (2 animals/dose) at (dose 1.56 mg/Kg, po). In kind it is functional, Canis lupus familiaris, Urine. The essentials:
as §2

Test [9] concerns Canis familiaris. Nature of the test: Saluretic activity in the dog measured as concentration of Cl - in urinary excretion (2 animals/dose) at (dose 1.56 mg/Kg, po). In kind it is functional, Canis lupus familiaris, Urine. The essentials: (§4)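 Male beagles trained to the procedures, food withdrawn 24 h before, tap water ad libitum. Bladder emptied by catheter, then 20 mL/kg tap water by stomach tube, plus 4 mL/kg orally at each hourly catheterization up to 8 h. The first 2 h of urine served as control. Compound given orally after the second catheterization. Urine from 1–6 h post-dose pooled; Na⁺ and K⁺ by flame photometry, Cl⁻ argentometrically, in mequiv/kg.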

Test [10] is described as follows: It is the ratio, measured as saluretic activity in the dog as concentration of Na+ in urinary excretion (dose 1.56 mg/Kg, po) to that of K. In kind it is functional, Urine. In outline: as §3
A short description of test [11]: It is the ratio, measured as saluretic activity in the dog as concentration of Cl- in urinary excretion (dose 12.5 mg/Kg, po) to that of (Na++K+). In kind it is functional, Urine. The essentials: as §3
The nature of test [12]: It is the ratio, measured as saluretic activity in the dog as concentration of Cl- in urinary excretion (dose 1.56 mg/Kg, po) to that of (Na+)+(K+). The format is functional, Urine. The essentials: as §3
Test [13] is described as follows: It is the ratio, measured as saluretic activity in the dog as concentration of Na+ in urinary excretion(dose 1.56 mg/kg, p.o.) to that of K. The format is functional, Urine. Particulars: route oral. The essentials:
as §3

Test [14] deals with Canis familiaris. Nature of the test: Saluretic activity in the dog measured as concentration of Cl - in urinary excretion (2 animals/dose) at (dose 12.5 mg/Kg, po). In kind it is functional, Canis lupus familiaris, Urine. The essentials: as §4
For test [15], the system named is Canis familiaris. Kind of test: Diuretic activity in the dog (2 animals/dose) at (dose 12.5 mg/Kg), when administered perorally. In kind it is functional, Canis lupus familiaris, Urine. In outline: as §3
The test system of test [16] is Canis familiaris. Nature of the test: Saluretic activity in the dog measured as concentration of K+ in urinary excretion (2 animals/dose) at (dose 12.5 mg/Kg, po). In kind it is functional, Canis lupus familiaris, Urine. The essentials:
as §2

Test [17] is described as follows: It is the ratio, measured as saluretic activity in the dog as concentration of Na+ in urinary excretion (dose 12.5 mg/Kg, po) to that of K. The format is functional, Urine. The essentials:
as §3

Test [18] deals with Canis familiaris. Kind of test: Saluretic activity in the dog measured as concentration of Na+ in urinary excretion (2 animals/dose) at (dose 12.5 mg/Kg, po). In kind it is functional, Canis lupus familiaris, Urine. In outline:
as §2

Test [19] concerns Canis familiaris. Kind of test: Sailuric activity in the dog measured as concentration of Na+ in urinary excretion (2 animals/dose) at (dose 1.56 mg/Kg, po). In kind it is functional, Canis lupus familiaris, Urine. The essentials: as §4
Test [20] deals with Canis familiaris. Nature of the test: Sailuric activity in the dog measured as concentration of Cl - in urinary excretion (2 animals/dose) at (dose 1.56 mg/Kg, po). The format is functional, Canis lupus familiaris, Urine. The essentials: as §4
For test [21], the system named is Canis familiaris. Nature of the test: Sailuric activity in the dog measured as concentration of K+ in urinary excretion (2 animals/dose) at (dose 1.56 mg/Kg, po). The format is functional, Canis lupus familiaris, Urine. In outline:
as §4

Test [22] in a line: It is the ratio, measured as saluretic activity in the dog as concentration of Na+ in urinary excretion (dose 1.56mg/Kg, po) to that of K. In kind it is functional, Urine. In outline:
as §3

Test [23] relates to Canis familiaris. Nature of the test: Saluretic activity in the dog measured as concentration of Na+ in urinary excretion (2 animals/dose) at (dose 1.56 mg/Kg, perorally). In kind it is functional, Canis lupus familiaris, Urine. In outline:
as §2

The subject of test [24] is Canis familiaris. Kind of test: Salidiuretic activity on the basis of the 1.56 mg/Kg perorally dog assay; compound was found to be highly active. The format is functional, organism-based. Conditions: Canis lupus familiaris; Urine.
Test [25] has as its system Rattus norvegicus. Kind of test: Salidiuretic activity on the basis of the 50 mg/kg perorally rat assay; NA means inactive. Particulars: Urine.
Test [26] can be described thus: It is the ratio, measured as saluretic activity in the dog as concentration of Cl- in urinary excretion (dose 12.5 mg/Kg, perorally) to that of (Na++K+). The format is functional, Urine. The essentials:
as §3

Test [27] has as its system Canis familiaris. Nature of the test: Saluretic activity in the dog measured as concentration of Na+ in urinary excretion (2 animals/dose) at (dose 12.5 mg/Kg, perorally). In kind it is functional, Canis lupus familiaris, Urine. The essentials:
as §2

Test [28] can be described thus: It is the ratio, measured as saluretic activity in the dog as concentration of Cl- in urinary excretion (dose 1.56 mg/Kg, perorally) to that of (Na+)+(K+). In kind it is functional, Urine. The essentials: as §3
For test [29], the system named is Canis familiaris. Nature of the test: Saluretic activity in the dog measured as concentration of K+ in urinary excretion (2 animals/dose) at (dose 1.56 mg/Kg, perorally). The format is functional, Canis lupus familiaris, Urine. In outline: as §4
Test [30] relates to Canis familiaris. Nature of the test: Saluretic activity in the dog measured as concentration of K+ in urinary excretion (2 animals/dose) at (dose 12.5 mg/Kg, perorally). In kind it is functional, Canis lupus familiaris, Urine. The essentials: as §2
Test [31] relates to Canis familiaris. Kind of test: Saluretic activity in the dog measured as concentration of Cl - in urinary excretion (2 animals/dose) at (dose 12.5 mg/Kg, perorally). In kind it is functional, Canis lupus familiaris, Urine. In outline:
as §4

Test [32] is described as follows: It is the ratio, measured as saluretic activity in the dog as concentration of Na+ in urinary excretion (dose 12.5 mg/Kg, perorally) to that of K. In kind it is functional, Urine. In outline: as §3
In test [33] the test system is Canis familiaris. Kind of test: Saluretic activity in the dog measured as concentration of Cl - in urinary excretion (2 animals/dose) at (dose 1.56 mg/Kg, perorally). The format is functional, Canis lupus familiaris, Urine. The essentials:
as §4

The nature of test [34]: It is the ratio, measured as saluretic activity in the dog as concentration of Na+ in urinary excretion (dose 1.56 mg/Kg, perorally) to that of K. In kind it is functional, Urine. The essentials: as §3

Calls of active or inactive are those of the source. No cut-off for these calls is given here.

Consider `NS(=O)(=O)c1cc(S(=O)(=O)[O-])c(NCc2ccco2)cc1[S+]([O-])C1CCCCC1.[Na+]` (centres undefined), for which the Saluretic activity in the test filed under Rattus norvegicus [1] came out at 1.4 m equiv 5hr-1 kg-1; in the test on Canis familiaris [2] it was 0.33 m equiv 6hr-1 kg-1; in the test filed under Rattus norvegicus [5] it was 1.3 m equiv 5hr-1 kg-1; in the test filed under Rattus norvegicus [6], 1.7 m equiv 5hr-1 kg-1; with Canis familiaris [8], 0.59 m equiv 6hr-1 kg-1. For the same compound, the results for the Ratio in [3] and in test [10] were 1.4 and 1.8, respectively. Moreover, the Diuretic activity in the test filed under Rattus norvegicus [4] was determined as 1.2 mL/kg; with Canis familiaris [7] it was 48.4 ml kg-1 6hr-1. The Saldiuretic activity in the test with Canis familiaris [9] turned out to be 1.27 m equiv 6hr-1 kg-1.
Consider `NS(=O)(=O)c1cc(S(=O)(=O)[O-])c(NCc2ccco2)cc1S(=O)(=O)c1ccccc1.[K+]`, for which the Ratio in test [11] turned out to be 1.1; in [12], 1.5; in test [13], 2; in test [17], 4.3. The Saluretic activity in the test filed under Rattus norvegicus [1] was 2.6 m equiv 5hr-1 kg-1; in the test with Canis familiaris [2], 0.25 m equiv 6hr-1 kg-1; in the test listed under Rattus norvegicus [5], 7.1 m equiv 5hr-1 kg-1; in the test filed under Rattus norvegicus [6], 9.8 m equiv 5hr-1 kg-1; in the test on Canis familiaris [16] it was 0.93 m equiv 6hr-1 kg-1; in the test with Canis familiaris [8] it was 0.49 m equiv 6hr-1 kg-1. Moreover, the Saluretic activity in the test with Canis familiaris [18] was determined as 4 m equiv 6hr-1 kg-1. The Diuretic activity in the test filed under Rattus norvegicus [4] worked out at 3.6 mL/kg; in the test on Canis familiaris [15], 59.7 ml kg-1 6hr-1; in the test on Canis familiaris [7] it was 35.3 ml kg-1 6hr-1. In addition, the Saldiuretic activity in the test with Canis familiaris [14] was determined as 5.28 m equiv 6hr-1 kg-1; in the test with Canis familiaris [9], 1.09 m equiv 6hr-1 kg-1.
Take `NS(=O)(=O)c1cc(S(=O)(=O)[O-])c(NCc2ccco2)cc1S(=O)(=O)C1CCCC1.[Na+]`: the Saluretic activity in the test listed under Rattus norvegicus [1] was determined as 2 m equiv 5hr-1 kg-1; in the test with Canis familiaris [19], 4.24 m equiv 6hr-1 kg-1; in the test listed under Rattus norvegicus [5] it was 8 m equiv 5hr-1 kg-1; in the test filed under Rattus norvegicus [6], 9.5 m equiv 5hr-1 kg-1. For the same compound, the results for the Diuretic activity in the test listed under Rattus norvegicus [4] and with Canis familiaris [7] were 4.3 mL/kg and 58 ml kg-1 6hr-1, respectively. Besides, the Saldiuretic activity came to 5.26 m equiv 6hr-1 kg-1 in the test on Canis familiaris [20] and 1.02 m equiv 6hr-1 kg-1 in the test on Canis familiaris [21]. The Ratio in test [12] was determined as 1; in test [22], 4.2.
Turning to `NS(=O)(=O)c1cc(S(=O)(=O)[O-])c(NCc2cccs2)cc1Oc1ccccc1.[K+]`, the Saluretic activity in the test filed under Rattus norvegicus [1] is on record as 0.4 m equiv 5hr-1 kg-1; in the test on Canis familiaris [23], 3.73 m equiv 6hr-1 kg-1; in the test on Canis familiaris [27], 6.89 m equiv 6hr-1 kg-1; with Canis familiaris [29] it was 1.03 m equiv 6hr-1 kg-1; in the test filed under Rattus norvegicus [5], 0.8 m equiv 5hr-1 kg-1; in the test filed under Rattus norvegicus [6], 0.6 m equiv 5hr-1 kg-1. Besides, the Saldiuretic activity result with Canis familiaris [24] is “Active”. Moreover, in the test on Rattus norvegicus [25], the Diuretic activity result is “inactive”. The Ratio in test [26] was 0.95; in test [28] it was 0.95; in test [32], 4.7; in test [34], 3.6. Further, the figures for the Saldiuretic activity in the test with Canis familiaris [30], with Canis familiaris [31] and in the test on Canis familiaris [33] were 1.47 m equiv 6hr-1 kg-1, 7.84 m equiv 6hr-1 kg-1 and 4.45 m equiv 6hr-1 kg-1, respectively. The Diuretic activity in the test filed under Rattus norvegicus [4] came to 0.8 mL/kg; in the test on Canis familiaris [15], 78 ml kg-1 6hr-1; in the test with Canis familiaris [7], 58 ml kg-1 6hr-1.
